Measured values as given in ChEMBL document CHEMBL2396577, “Design, synthesis and biological activity evaluation of desloratadine analogues as H1 receptor antagonists” (Bioorg Med Chem, 2013).

What was measured:
Ileum [1] = assay: Toxicity in guinea pig ileum assessed as effect on acetylcholine-induced smooth muscle spasm at 0.2 ug/mL after 3 mins (reference value: 1.31 +/- 3.66%); assay type: tissue-based, Cavia porcellus; details: in vivo
Ileum [2] = assay: Toxicity in guinea pig ileum assessed as effect on acetylcholine-induced smooth muscle spasm at 0.6 ug/mL after 3 mins (reference value: 1.31 +/- 3.66%); assay type: tissue-based, Cavia porcellus; details: in vivo
Ileum [3] = assay: Toxicity in guinea pig ileum assessed as effect on acetylcholine-induced smooth muscle contraction at 0.2 ug/mL after 3 mins (reference value: 5.17 +/- 0.36 g); assay type: tissue-based, Cavia porcellus
Ileum [4] = assay: Toxicity in guinea pig ileum assessed as effect on acetylcholine-induced smooth muscle contraction at 0.6 ug/mL after 3 mins (reference value: 5.17 +/- 0.36 g); assay type: tissue-based, Cavia porcellus
Mus musculus [5] = assay: Toxicity in mouse assessed as effect on pentobarbital sodium-induced hypnotic effect measured as recovery of righting reflex at 100 mg/kg pretreated for 30 mins prior to pentobarbital sodium-challenge; assay type: organism-based; parameters: dose 100 mg/kg; details: in vivo
Mus musculus [6] = assay: Toxicity in mouse assessed as effect on pentobarbital sodium-induced hypnotic effect measured as recovery of righting reflex at 50 mg/kg pretreated for 30 mins prior to pentobarbital sodium-challenge; assay type: organism-based; parameters: dose 50 mg/kg; details: in vivo
Mus musculus [7] = assay: Toxicity in mouse assessed as effect on pentobarbital sodium-induced hypnotic effect measured as loss of righting reflex latency at 200 mg/kg pretreated for 30 mins prior to pentobarbital sodium-challenge; assay type: organism-based; parameters: dose 200 mg/kg; details: in vivo
Mus musculus [8] = assay: Toxicity in mouse assessed as effect on pentobarbital sodium-induced hypnotic effect measured as loss of righting reflex latency at 50 mg/kg pretreated for 30 mins prior to pentobarbital sodium-challenge; assay type: organism-based; parameters: dose 50 mg/kg; details: in vivo
Mus musculus [9] = assay: Toxicity in mouse assessed as change in body activity at 0.05 to 0.2 mg/kg measured for 7 days; assay type: organism-based; parameters: dose 0.05-0.2 mg/kg; details: in vivo, 168 h
In short: (§1)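 Groups of 10 received saline 10 mL/kg, desloratadine 1 mg/kg, or compound at a low dose (0.05 mg/kg) or high dose (0.2 mg/kg), all at a dosing volume of 10 mL/kg. Over the following seven days, mental state, body activity and abnormal signs were observed: sleep, excitement, irritability, convulsion, salivation and muscle tremor.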

Mus musculus [10] = assay: Toxicity in mouse assessed as change in mental state at 0.05 to 0.2 mg/kg measured for 7 days; assay type: organism-based; parameters: dose 0.05-0.2 mg/kg; details: in vivo, 168 h; in short: as §1
Mus musculus [11] = assay: Toxicity in mouse assessed as muscle tremor at 0.05 to 0.2 mg/kg measured for 7 days; assay type: organism-based, Muscle tissue; parameters: dose 0.05-0.2 mg/kg; details: in vivo, 168 h; in short: as §1
Mus musculus [12] = assay: Toxicity in mouse assessed as salivation at 0.05 to 0.2 mg/kg measured for 7 days; assay type: organism-based; parameters: dose 0.05-0.2 mg/kg; details: in vivo, 168 h; in short: as §1
Mus musculus [13] = assay: Toxicity in mouse assessed as irritability at 0.05 to 0.2 mg/kg measured for 7 days; assay type: organism-based; parameters: dose 0.05-0.2 mg/kg; details: in vivo, 168 h; in short: as §1
Mus musculus [14] = assay: Toxicity in mouse assessed as convulsion at 0.05 to 0.2 mg/kg measured for 7 days; assay type: organism-based; parameters: dose 0.05-0.2 mg/kg; details: in vivo, 168 h; in short: as §1
Mus musculus [15] = assay: Toxicity in mouse assessed as excitement at 0.05 to 0.2 mg/kg measured for 7 days; assay type: organism-based; parameters: dose 0.05-0.2 mg/kg; details: in vivo, 168 h; in short: as §1
Mus musculus [16] = assay: Toxicity in mouse assessed as sleep abnormality at 0.05 to 0.2 mg/kg measured for 7 days; assay type: organism-based; parameters: dose 0.05-0.2 mg/kg; details: in vivo, 168 h; in short: as §1
Cavia porcellus [17] = assay: Antiasthamatic activity in histamine-induced guinea pig asthma model assessed as prolongation of asthmogenic latent period at 0.01 mg/kg, ig pretreated for 60 mins prior to histamine-challenge (reference value: 127.10 +/- 40.46 seconds); assay type: functional; details: route intragastric
[18] = molecular target: Histamine H1 receptor (Cavia porcellus) (UniProt P31389); assay: Antagonist activity at histamine H1 receptor in guinea pig ileum assessed as inhibition of histamine-induced smooth muscle spasm at 0.2 mg/mL after 3 mins (reference value: 1.27 +/- 5.65%); assay type: tissue-based; parameters: scale not given: the % may be the effect or the level left
[19] = molecular target: Histamine H1 receptor (Cavia porcellus) (UniProt P31389); assay: Antagonist activity at histamine H1 receptor in guinea pig ileum assessed as inhibition of histamine-induced smooth muscle contraction at 0.2 mg/mL after 3 mins (reference value: 3.37 +/- 1.05 g); assay type: tissue-based
Ileum [20] = assay: Toxicity in guinea pig ileum assessed as effect on acetylcholine-induced smooth muscle spasm at 1.4 ug/mL after 3 mins (reference value: 1.31 +/- 3.66%); assay type: tissue-based, Cavia porcellus; details: in vivo
Ileum [21] = assay: Toxicity in guinea pig ileum assessed as effect on acetylcholine-induced smooth muscle contraction at 1.4 ug/mL after 3 mins (reference value: 5.17 +/- 0.36 g); assay type: tissue-based, Cavia porcellus
Ileum [22] = assay: Toxicity in guinea pig ileum assessed as effect on acetylcholine-induced smooth muscle spasm at 0.1 ug/mL after 3 mins (reference value: 1.31 +/- 3.66%); assay type: tissue-based, Cavia porcellus; details: in vivo
Ileum [23] = assay: Toxicity in guinea pig ileum assessed as effect on acetylcholine-induced smooth muscle contraction at 0.1 ug/mL after 3 mins (reference value: 5.17 +/- 0.36 g); assay type: tissue-based, Cavia porcellus
Ileum [24] = assay: Toxicity in guinea pig ileum assessed as effect on acetylcholine-induced smooth muscle spasm at 2 ug/mL after 3 mins (reference value: 1.31 +/- 3.66%); assay type: tissue-based, Cavia porcellus; details: in vivo
Ileum [25] = assay: Toxicity in guinea pig ileum assessed as effect on acetylcholine-induced smooth muscle contraction at 2 ug/mL after 3 mins (reference value: 5.17 +/- 0.36 g); assay type: tissue-based, Cavia porcellus
Mus musculus [26] = assay: Toxicity in mouse assessed as effect on pentobarbital sodium-induced hypnotic effect measured as recovery of righting reflex at 1 mg/kg pretreated for 30 mins prior to pentobarbital sodium-challenge; assay type: organism-based; parameters: dose 1 mg/kg; details: in vivo
In short: (§2)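 Mice, 10 per group. Groups: saline, pentobarbital alone, pentobarbital plus desloratadine 1 mg/kg, pentobarbital plus test agent at 0.05 or 0.2 mg/kg. 30 min after dosing, 1% pentobarbital sodium given i.p. at 100 mg/kg (10 mL/kg). Latency to loss of righting reflex and time to its recovery recorded, in min.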

Cavia porcellus [27] = assay: Antiasthamatic activity in histamine-induced guinea pig asthma model assessed as prolongation of asthmogenic latent period at 1 mg/kg, ig pretreated for 60 mins prior to histamine-challenge (reference value: 127.10 +/- 40.46 seconds); assay type: functional; details: route intragastric
Mus musculus [28] = assay: Toxicity in mouse assessed as effect on pentobarbital sodium-induced hypnotic effect measured as loss of righting reflex latency at 1 mg/kg pretreated for 30 mins prior to pentobarbital sodium-challenge; assay type: organism-based; parameters: dose 1 mg/kg; details: in vivo; in short: as §2

Chain of Histamine H1 receptor (Cavia porcellus) (P31389 whole entry): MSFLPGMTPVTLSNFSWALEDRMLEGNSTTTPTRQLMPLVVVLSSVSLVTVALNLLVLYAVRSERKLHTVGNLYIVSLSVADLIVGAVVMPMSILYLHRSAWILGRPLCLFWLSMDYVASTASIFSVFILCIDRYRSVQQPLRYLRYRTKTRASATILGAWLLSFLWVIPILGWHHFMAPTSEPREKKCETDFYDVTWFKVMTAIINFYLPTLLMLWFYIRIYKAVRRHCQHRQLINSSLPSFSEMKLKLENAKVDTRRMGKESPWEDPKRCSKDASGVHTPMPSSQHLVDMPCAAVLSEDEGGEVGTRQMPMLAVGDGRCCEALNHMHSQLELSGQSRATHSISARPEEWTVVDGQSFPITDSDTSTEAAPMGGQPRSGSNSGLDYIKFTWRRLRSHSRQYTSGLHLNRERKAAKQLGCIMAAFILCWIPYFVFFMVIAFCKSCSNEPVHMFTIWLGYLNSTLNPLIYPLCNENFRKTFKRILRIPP

| Compound | Time (Mus musculus [5]) | Time (Mus musculus [6]) | Time (Mus musculus [7]) | Time (Mus musculus [8]) | Activity (Mus musculus [9]) | Activity (Mus musculus [10]) | Activity (Mus musculus [11]) | Activity (Mus musculus [12]) | Activity (Mus musculus [13]) | Activity (Mus musculus [14]) | Activity (Mus musculus [15]) | Activity (Mus musculus [16]) | Time (Cavia porcellus [17]) | Activity [18] | Activity [19] | further results |
| --- | --- | --- | --- | --- | --- | --- | --- | --- | --- | --- | --- | --- | --- | --- | --- | --- |
| CCCN1CCC(=C2c3ccc(Cl)cc3CCc3cccnc32)CC1 | 99 min | 76 min | 1.61 min | 1.47 min | Non-toxic | Non-toxic | Non-toxic | Non-toxic | Non-toxic | Non-toxic | Non-toxic | Non-toxic | 255.1 s | 42.5% | 1.8 g | Activity (Ileum [1]): 56.14%; Activity (Ileum [2]): 73.09%; Activity (Ileum [3]): 7.51 g; Activity (Ileum [4]): 4.38 g |
| ClCCCN1CCC(=C2c3ccc(Cl)cc3CCc3cccnc32)CC1 | 120 min | 97 min | 1.58 min | 1.48 min | Non-toxic | Non-toxic | Non-toxic | Non-toxic | Non-toxic | Non-toxic | Non-toxic | Non-toxic | 256.9 s | 43% | 1.81 g | Activity (Ileum [2]): 47.21%; Activity (Ileum [20]): 69.51%; Activity (Ileum [4]): 8.56 g; Activity (Ileum [21]): 5.68 g |
| O=C1c2ccccc2C(=O)N1CCCN1CCC(=C2c3ccc(Cl)cc3CCc3cccnc32)CC1 |  |  |  |  |  |  |  |  |  |  |  |  | 247.9 s | 26.6% | 2.71 g |  |
| Clc1ccc2c(c1)CCc1cccnc1C2=C1CCN(C2CC=CCC2)CC1 (stereo not given) |  |  |  |  |  |  |  |  |  |  |  |  | 262.7 s | 28.3% | 2.38 g |  |
| CN1[C@@H]2CC[C@H]1CC(OC(=O)[C@H](CO)c1ccccc1)C2 (stereo partly drawn) [ENDO-ATROPINE] |  |  |  |  |  |  |  |  |  |  |  |  |  |  |  | Activity (Ileum [22]): 74.9%; Activity (Ileum [23]): 3.47 g |
| NCCCN1CCC(=C2c3ccc(Cl)cc3CCc3cccnc32)CC1 |  |  |  |  |  |  |  |  |  |  |  |  | 182.8 s | 26% | 2.36 g |  |
| Clc1ccc2c(c1)CCc1cccnc1C2=C1CCN(C2CCC(Cl)CC2)CC1 (stereo not given) | 103 min | 82 min | 1.62 min | 1.61 min | Non-toxic | Non-toxic | Non-toxic | Non-toxic | Non-toxic | Non-toxic | Non-toxic | Non-toxic | 325.2 s | 61.1% | 1.29 g | Activity (Ileum [20]): 61.39%; Activity (Ileum [24]): 70.61%; Activity (Ileum [21]): 5.59 g; Activity (Ileum [25]): 4.4 g |
| Clc1ccc2c(c1)CCc1cccnc1C2=C1CCNCC1 [DESLORATADINE] |  |  |  |  |  |  |  |  |  |  |  |  |  | 49.1% | 1.67 g | Time (Mus musculus [26]): 93 min; Time (Cavia porcellus [27]): 278.2 s; Time (Mus musculus [28]): 2.23 min |
| CN(C)CCCN1CCC(=C2c3ccc(Cl)cc3CCc3cccnc32)CC1 |  |  |  |  |  |  |  |  |  |  |  |  | 212.8 s | 30.4% | 2.66 g |  |
| OC1CCC(N2CCC(=C3c4ccc(Cl)cc4CCc4cccnc43)CC2)CC1 (stereo not given) |  |  |  |  |  |  |  |  |  |  |  |  | 222 s | 13% | 2.93 g |  |
| FCCCN1CCC(=C2c3ccc(Cl)cc3CCc3cccnc32)CC1 | 123 min | 98 min | 1.45 min | 1.47 min | Non-toxic | Non-toxic | Non-toxic | Non-toxic | Non-toxic | Non-toxic | Non-toxic | Non-toxic | 269.4 s | 48.7% | 1.74 g | Activity (Ileum [1]): 54.35%; Activity (Ileum [2]): 62.47%; Activity (Ileum [3]): 9.11 g; Activity (Ileum [4]): 6.58 g |
| Clc1ccc2c(c1)CCc1cccnc1C2=C1CCN(C2CCCCC2)CC1 |  |  |  |  |  |  |  |  |  |  |  |  | 250.3 s | 29.4% | 2.57 g |  |
| OCCCN1CCC(=C2c3ccc(Cl)cc3CCc3cccnc32)CC1 | 100 min | 76 min | 1.46 min | 1.54 min | Non-toxic | Non-toxic | Non-toxic | Non-toxic | Non-toxic | Non-toxic | Non-toxic | Non-toxic | 221.9 s | 45.2% | 1.73 g | Activity (Ileum [20]): 58.27%; Activity (Ileum [24]): 67.06%; Activity (Ileum [21]): 6.72 g; Activity (Ileum [25]): 6.04 g |
